# Bioassay records from PubChem.
# TCR-CD3 inh: blocks the human TCR-CD3 interaction. TAMRA-labeled TCR probe fluorescence, biochemical. inhibition, % at 9.4 µM. actives 0.37% (n = 360,000). AID 651800; in the data active = inhibition above about 19%;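 note: recombinant mutant TCR 2C K166C tagged with TAMRA read by polarization; 0% = receptor in buffer alone and 100% = receptor with positive control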
# HTRA1 inhibitor: inhibitors of human serine peptidase HTRA1 | recombinant HTRA1, FP-rhodamine activity-based probe, fluorescence polarization | inhibition, % at 5.96 µM | actives 0.5% (n = 340,000); in the data active = inhibition above about 36%;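 note: 0% = enzyme with DMSO and 100% = wells lacking enzyme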
# SIAE primary: human SIAE inhibition, primary screen; SIAE FP-Rh probe binding, fluorescence polarization; inhibition, % at 9.66 µM; actives 0.69% (n = 370,000);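 active = inhibition above a cutoff: mean of compounds within the control limits plus 3 SD of those, cut at about 17% in these data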;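 note: 0% = plate median of compound wells and 100% = probe without SIAE protein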
# mABHD4 FP: inhibits mouse alpha/beta hydrolase domain 4 | Q8VD66 | purified mABHD4, FP-Rh probe fluorescence polarization | inhibition, % at 8.92 µM | actives 0.54% (n = 370,000) | AID 720543;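 active = inhibition exceeding the mean over every tested compound plus 3 SD, cut at about 30% in these data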;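 note: 0% = plate median of compound wells and 100% = S159A mutant with DMSO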
#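 Assay system: mABHD4 protein; medium: HEPES pH 7.0, NaCl, Pluronic buffer; dosing: 8.92 µM, single dose; schedule: 45 min + 60 min at 25 °C; signal: FP readout, ex 525 nm / em 598 nm; read-out: normalized percent inhibition of probe labeling; repeats: single replicate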
# PRMT1 FP inh: blocks human protein arginine methyltransferase 1; Q99873; inhibition, % at 2.79 µM; recombinant PRMT1, activity-based probe fluorescence polarization; actives 1.3% (n = 370,000); AID 652257;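 active = inhibition above about 21% made by adding two undisclosed values, limit read from the data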
# PRMT1 confirm: PRMT1 (human) inhibition, FP confirmation | shares compounds with PRMT1 FP inh | recombinant His-PRMT1, activity-based probe fluorescence polarization | actives 42% (n = 3,300) | inhibition, % at 2.79 µM;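 active = mean inhibition across replicates above the hit cutoff derived for the earlier primary screen, cut at about 22% in these data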
# ABHD4 confirm: ABHD4 (mouse) inhibition, FP confirmation. shares compounds with mABHD4 FP. purified mABHD4, FP-Rh probe fluorescence polarization. inhibition, % at 8.92 µM. actives 55% (n = 1,800). AID 720658;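 active = mean inhibition across replicates above the hit cutoff set in the primary screen, cut at about 30% in these data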;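 note: 0% = wild-type ABHD4 with DMSO and 100% = catalytically dead S159A mutant with DMSO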
# * marks the source's active call; other numbers are inactive results; . = no result given. Sampled rows, rich in hits. Any-hit rate of the full collection: about 2.5%.
SMILES,TCR-CD3 inh,HTRA1 inhibitor,SIAE primary,mABHD4 FP,PRMT1 FP inh,PRMT1 confirm,ABHD4 confirm
CCOc1ccc(S(=O)(=O)Nc2cc(SCC(=O)O)c(O)c3ccccc23)cc1,0,32,6,43*,65*,93*,45*
O=C1/C(=C\c2ccco2)SC(=S)N1C1CCS(=O)(=O)C1 (stereo unspecified),9,.,7,35*,25*,2,-3
Nc1nnc(-c2ccco2)s1,3,4,6,7,10,.,.
COC(=O)c1ccc2c(=O)n(CCN3CCOCC3)c(SCC(=O)Nc3ccccc3OC)nc2c1,-2,6,3,0,7,.,.
CNC(=O)N(O)C1N(/N=C/c2ccc(SC)cc2)C(=S)SC1(C)C (stereo unspecified),-8,3,1,-1,-1,.,.
CCOc1ccc(CNC(=O)CCC(=O)n2ncc3ccc(Cl)cc32)cc1,10,-8,1,1,-4,.,.
O=C(CCCN1C(=O)/C(=C/c2ccco2)SC1=S)Nc1ccccc1C(=O)O,4,5,7,32*,55*,29*,-26
COc1ccc(-c2cn(-c3ccc(C)c(Cl)c3)c(=S)[nH]2)cc1OC,-1,3,0,6,7,.,.
Cc1ccc(C)c(N2CCN(C(=O)c3ccc4nc(-c5ccco5)c(-c5ccco5)nc4c3)CC2)c1,17,7,14,42*,44*,19,-1
O=C1/C(=C/c2ccco2)SC(=S)N1CC1CCCO1 (stereo unspecified),-11,.,9,32*,35*,6,5
Nn1cc(-c2ccccc2)nc1SCC(=O)Nc1cccc(S(N)(=O)=O)c1,3,-9,0,-4,3,.,.
Cc1cccc(NC(=O)CSc2nnc(-c3ccco3)c(-c3ccco3)n2)c1,6,26,16,44*,42*,52*,44*
CCN=C1NN=C(c2ccc(C)cc2)CS1,-1,-24,2,-1,19,.,.
CN(C)c1ccc2cc(S(=O)(=O)O)cc(O)c2c1,-3,36,2,78*,102*,33*,54*
CCCCN1Cc2c(nc3cc(-c4ccco4)[nH]n3c2=O)C1=O,-1,11,-1,35*,56*,18,1
COC(=O)CNC(=O)C1Nc2ccc(OC(F)(F)F)cc2C2C=CCC12 (stereo unspecified),-1,27,5,47*,37*,2,-4
CCOc1cc(/C=C2\CCCc3c2nc2ccccc2c3C(=O)O)ccc1OC,17,0,17,32*,117*,0,27
Cc1cccc(C)c1NC(=O)CSCC(=O)c1ccc(O)c(O)c1,5,30,0,32*,39*,62*,27
Cc1nc2c(sc3nc(N4CCOCC4)c4c(c32)CC(C)(C)OC4)c(-c2ccc(Cl)cc2)c1C(=O)O,4,-45,-5,17,-2,.,.
C/C(=N\Nc1cccc(C(=O)O)c1)c1ccc(Cl)s1,-2,-3,-6,40*,42*,10,45*
CC(=Nc1ccc(O)cc1)c1sc2ccccc2c1O,8,10,2,39*,27*,13,0
O=S(=O)(Nc1nc(-c2ccco2)c(-c2ccco2)s1)c1ccc(F)cc1F,11,5,-1,47*,45*,20,12
O=S(=O)(Nc1cc(Sc2cccc3cccnc23)c(O)c2ccccc12)c1ccccc1,8,.,17,42*,91*,67*,17
CCC(=O)Nc1cc(OC)c(NC(=S)Nc2ccccc2CC)cc1OC,3,4,11,43*,47*,-3,-5
O=C(O)CSc1cc(NS(=O)(=O)c2cccc([N+](=O)[O-])c2)c2ccccc2c1O,-5,22,11,41*,62*,95*,34*
Cc1ccc2nc(-c3cccc(N)c3)[nH]c2c1,6,-1,3,6,-1,.,.
COC(=O)C(C(=O)OC)c1ccccc1NC(=O)OCc1ccccc1,-1,.,3,6,3,.,.
